Data: publication PMC9713862 (ACS Omega, 2022)
Marks after values point to notes of the source that are not given here.

What was measured:
apo-transferrin (apoTf) = apo-transferrin (apoTf) (Homo sapiens, UniProt P02787); assay: Stability assessment in apoTf solution; format: in vitro ADME; conditions: 74 kBq/100 μL added to same volume of 0.2 mM apoTf in 200 mM sodium bicarbonate buffer pH 7.4 (ApoTf 0.1 mM), 37 °C, 5% CO2, RP-TLC, mean ± SD (n = 5)
In short: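 [67Ga]-labelled test compound was HPLC-purified and taken up in D-PBS(−). 74 kBq/100 μL was mixed with an equal volume of 0.2 mM (stock) apoTf in 200 mM sodium bicarbonate, pH 7.4. The mix was held at 37 °C under 5% CO2. At 3 and 24 h, 5 μL aliquots were analysed by RP-18 TLC in 0.1% aqueous TFA/MeCN with 0.1% TFA (2:3).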

[1] = Ga complex with N3O3 configuration, 1.5 h; cited from earlier work

Chain of apo-transferrin (apoTf) (P02787 20-698): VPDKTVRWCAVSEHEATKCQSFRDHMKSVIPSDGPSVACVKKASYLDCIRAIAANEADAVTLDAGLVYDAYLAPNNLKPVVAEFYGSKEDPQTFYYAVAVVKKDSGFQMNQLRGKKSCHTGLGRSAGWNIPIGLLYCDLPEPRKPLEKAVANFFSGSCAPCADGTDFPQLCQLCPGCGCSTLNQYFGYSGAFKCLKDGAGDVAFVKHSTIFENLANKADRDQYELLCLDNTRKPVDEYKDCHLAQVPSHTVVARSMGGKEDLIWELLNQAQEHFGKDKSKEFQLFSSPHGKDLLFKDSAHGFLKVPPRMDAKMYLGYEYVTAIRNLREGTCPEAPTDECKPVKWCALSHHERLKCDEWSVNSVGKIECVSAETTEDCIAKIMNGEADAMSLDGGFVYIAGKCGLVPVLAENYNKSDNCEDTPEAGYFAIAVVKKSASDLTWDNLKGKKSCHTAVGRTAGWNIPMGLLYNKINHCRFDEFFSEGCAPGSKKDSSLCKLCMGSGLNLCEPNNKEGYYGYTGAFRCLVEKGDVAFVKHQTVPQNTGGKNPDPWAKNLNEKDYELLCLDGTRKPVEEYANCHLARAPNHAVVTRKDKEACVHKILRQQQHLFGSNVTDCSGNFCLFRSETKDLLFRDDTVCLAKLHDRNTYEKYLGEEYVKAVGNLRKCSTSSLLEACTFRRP

| Compound | Stability of 67Ga-labeled model chelators, ApoTf (0.1 mM), 3 h (apo-transferrin (apoTf)) | Stability of 67Ga-labeled model chelators, ApoTf (0.1 mM), 24 h (apo-transferrin (apoTf)) | Ga complex decomposed in human serum [1] [%] |
| --- | --- | --- | --- |
| CCCCNC(=O)CCC(C(=O)[O-])N1CCN(CC(=O)[O-])CCN(CC(=O)[O-])CCN(CC(=O)[O-])CC1.[67Ga+3] (centres unmarked) [[^67Ga]Ga-DOTAGAM^Bu] | 80.0 ± 1.3 ^b ^c ^d | 27.5 ± 4.6 ^b ^c ^d |  |
| O=C(O)CN1CCOCCN(CC(=O)O)CCN(CC(=O)O)CC1 [oxo-DO3A] |  |  | > 80 |
| O=C([O-])CN1CCN(CC(=O)[O-])CCN(Cc2ccc([N+](=O)[O-])cc2)CCN(CC(=O)[O-])CC1.[67Ga+3] [[^67Ga]Ga-p-NO2-Bn-DO3A] | 93.8 ± 0.6 ^b | 67.5 ± 0.6 ^b |  |
| O=C([O-])CN1CCN(CC(=O)[O-])CCN(CC(=O)[O-])C(Cc2ccc([N+](=O)[O-])cc2)CN(CC(=O)[O-])CC1.[67Ga+3] (centres unmarked) [[^67Ga]Ga-p-NO2-Bn-DOTA (A)] | 95.1 ± 1.2 ^d ^e ^f | 90.3 ± 0.7 ^c ^d ^e ^f |  |

Second part, led by results:

| Stability of 67Ga-labeled model chelators, ApoTf (0.1 mM), 3 h (apo-transferrin (apoTf)) | Stability of 67Ga-labeled model chelators, ApoTf (0.1 mM), 24 h (apo-transferrin (apoTf)) | Compound | Ga complex decomposed in human serum [1] [%] |
| --- | --- | --- | --- |
| 96.4 ± 0.2 | 89.6 ± 0.5 | O=C([O-])CN1CCN(CC(=O)[O-])CCN(CC(=O)[O-])CCN(CC(=O)[O-])CC1.[67Ga+3] [[^67Ga]Ga-DOTA, reference compound] |  |
| 87.4 ± 0.5 ^b ^c | 43.1 ± 1.1 ^b ^c | CCCCNC(=O)CN1CCN(CC(=O)[O-])CCN(CC(=O)[O-])CCN(CC(=O)[O-])CC1.[67Ga+3] [[^67Ga]Ga-DO3AM^Bu] |  |
